# Assay results pooled from the literature.
# Each line is one published result; the experiments were not run side by side.
# Target: Cytochrome P450 1A2 (CYP1A2, Homo sapiens, UniProt P05177)
SMILES,assay,test system,setting,quantity,result
N=C(N)NCc1ccc(NC(=O)C23CCC(C(=O)Nc4ccc(C5=CCN(C(=N)N)CC5)cc4)(CC2)CC3)cc1,"enzyme activity, inhibitor",liver microsomes,10 µM,inhibition,0%
COc1ccc(Oc2ccc(CNCc3cnc4nc(N)nc(N)c4n3)cc2)cc1,"enzyme activity, inhibitor, luciferase",,10 µM,inhibition,-5.44%
CON=C(N)c1ccc(-c2ccc(-c3ccc(C(N)=NOC)cc3)o2)cc1,"enzyme activity, substrate",,,Km,0.4 µM
C=C[C@H]1C[N@@]2CC[C@H]1C[C@@H]2[C@@H](O)c1ccnc2ccc(OC)cc12,"enzyme activity, inhibitor","human, liver microsomes",10 µM,inhibition,-5%
CCc1cc(/C(C)=N/OCc2ccc(C3CCCCC3)c(C(F)(F)F)c2)ccc1CN1CC(C(=O)O)C1,"enzyme activity, inhibitor","human, liver microsomes","200 µM, 20 min",inhibition,-193%
Cc1cccc(F)c1N1CCC(N2Cc3cn(CC(C)(F)F)nc3N(Cc3ccccc3C(F)(F)F)C2=O)CC1,"enzyme activity, inhibitor","human, liver microsomes",,IC50,> 10 µM
CC1(CO)C(O[C@@H]2O[C@H](C(=O)O)[C@@H](O)[C@H](O)[C@H]2O)CC[C@@]2(C)C1CC[C@]1(C)C2CC=C2[C@H]3CC(C)(C)[C@H](O)[C@@H](O)[C@]3(CO)[C@H](O)C[C@]21C (stereo partly drawn),"enzyme activity, inhibitor, mass spectrometry","human, liver microsomes",,IC50,> 90 µg/mL
COc1ccc(CNC(=O)c2ccc(CNCc3cnc4nc(N)nc(N)c4n3)cc2)cc1OC,"enzyme activity, inhibitor, luciferase",,10 µM,inhibition,-18.2%
C=CC(=O)Nc1cc(Nc2nccc(Nc3cc(Cl)c(F)cc3C(C)(C)O)n2)c(OC)cc1N1CC[C@@H](N(C)C)C1,"enzyme activity, inhibitor","human, liver microsomes",10 µM,inhibition,< 20%
Cc1ccc(C(=O)N2CCOC[C@H]2Cc2cccc(-n3nccn3)c2)c(-n2nccn2)c1,"enzyme activity, inhibitor","human, liver microsomes",100 µM,inhibition,23%
N[C@@H](COCc1ccccc1)C(=O)Nc1nc2ccc(OC(F)(F)F)cc2s1,metabolic stability,"human, liver microsomes","1 µM, 0 h, pH 7.4",compound remaining,100%
O=C(N[C@H](Cc1c[nH]c2ccccc12)C(=O)Nc1ccncc1)c1ccc(-c2cc(F)ccc2F)cc1F,"enzyme activity, inhibitor","human, liver microsomes",1 µM,inhibition,3%
COc1ccc(Oc2ccc(CN(Cc3ccccc3)Cc3cnc4nc(N)nc(N)c4n3)cc2)cc1,"enzyme activity, inhibitor, luciferase",,10 µM,inhibition,-21.8%
CC(=O)N1CCN(c2ccc(OCC3COC(Cn4ccnc4)(c4ccc(Cl)cc4Cl)O3)cc2)CC1 (stereo not drawn),"enzyme activity, inhibitor","human, liver microsomes",1 µM,inhibition,-6%
Nc1nc(N)c2nc(CNc3ccc(C(=O)N4CCC(C(=O)O)CC4)cc3)cnc2n1,"enzyme activity, inhibitor, luciferase",,10 µM,inhibition,-33.3%
O=C(Nc1c2c(cc3c1CCC3)CCC2)NS(=O)(=O)/C=C/c1nccs1,"enzyme activity, inhibitor","human, liver microsomes","10 µM, pH 7.4",inhibition,9.5%
COc1ccc(CNC(=O)c2ccc(CNCc3cnc4nc(N)nc(N)c4n3)cc2)cc1,"enzyme activity, inhibitor, luciferase",,10 µM,inhibition,-18.9%
N=C(N)N1CC=C(c2coc(C(=O)Nc3ccc(C4=CCN(C(=N)N)CC4)c(F)c3)c2)CC1,"enzyme activity, inhibitor",liver microsomes,10 µM,inhibition,0%
